Source: ChEMBL document CHEMBL5143753, “Pyrimido[5,4-d]pyrimidine-Based Compounds as a Novel Class of Antitrypanosomal and Antileishmanial Agents” (ACS Med Chem Lett, 2022)

Legend:
[1] = Selectivity index, ratio of CC50 for human THP1 cells to IC50 for antitrypanosomal activity against Trypanosoma brucei brucei Lister 427 bloodstream forms; assay type: toxicity; conditions: read-out: Ratio CC50/IC50
Summary of the method: (§1)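 Selectivity index was calculated as THP1 CC50 divided by parasite IC50.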

[2] = Cytotoxicity in human THP-1 cells assessed as reduction in cell viability incubated for 48 hrs hrs by MTT assay; assay type: toxicity, cell-based
[3] = test system: Trypanosoma brucei brucei; assay: Antitrypanosomal activity against Trypanosoma brucei brucei Lister 427 bloodstream forms incubated for 72 hrs by resazurin based assay; assay type: functional, organism-based; conditions: for IC50: Lister 427, 72 h; for IC90: Lister 427, time 72 hrs
Summary of the method: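 T. brucei was screened first at 10 μM, with pentamidine as the reference and internal control. IC50 was determined when growth inhibition was above 50%, reported with a 95% confidence interval for the mean curve of the independent assays.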

[4] = Selectivity index, ratio of CC50 for human THP1 cells to IC50 for Antileishmanial activity against luciferase-expressing Leishmania infantum (MHOM/MA/67/ITMAP-263) axenic amastigotes incubated for 72 hrs by resazurin based assay relative to control; assay type: toxicity; conditions: in the assay text read “promastigotes” for “axenic amastigotes”, read-out: Ratio CC50/IC50; summary of the method: as §1
[5] = test system: Leishmania infantum; assay: Antileishmanial activity against luciferase-expressing Leishmania infantum (MHOM/MA/67/ITMAP-263) axenic amastigotes incubated for 72 hrs by resazurin based assay relative to control; assay type: functional, organism-based; conditions: MHOM/MA/67/ITMAP-263, 72 h, in the assay text read “promastigotes” for “axenic amastigotes”

| Structure (SMILES) | IC50 [3] | IC90 [3] | selectivity ratio [1] | CC50 at 48 h [2] | selectivity ratio at 72 h [4] | IC50 [5] |
| --- | --- | --- | --- | --- | --- | --- |
| NNc1ncnc2c(Nc3cccc(OCCCO)c3)ncnc12 | 9.89 µM | 24.1 µM | > 10 | > 100 µM | – | – |
| Oc1cc(/C=N/Nc2ncnc3c(Nc4cccc(OCc5ccncc5)c4)ncnc23)cc(O)c1O | 3.88 µM | 8.36 µM | > 26 | > 100 µM | – | – |
| COc1cc(/C=N/Nc2ncnc3c(Nc4cccc(OCCCO)c4)ncnc23)cc(OC)c1OC | 6.12 µM | 17.6 µM | 8 | 50 µM | – | – |
| COc1cc(/C=N/Nc2ncnc3c(Nc4ccc(OCCCO)cc4)ncnc23)cc(OC)c1O | 12.4 µM | 255 µM | 4 | 50 µM | – | – |
| Oc1ccc(/C=N/Nc2ncnc3c(Nc4cccc(OCc5ccncc5)c4)ncnc23)cc1O | 1.73 µM | 1.75 µM | > 58 | > 100 µM | – | – |
| OCCCOc1ccc(Nc2ncnc3c(N/N=C/c4ccc(O)cc4)ncnc23)cc1 | 12.9 µM | 88.3 µM | 3 | 50 µM | – | – |
| COc1cc(/C=N/Nc2ncnc3c(Nc4cccc(OCc5ccncc5)c4)ncnc23)cc(OC)c1O | 3.41 µM | 37.2 µM | > 29 | > 100 µM | – | – |
| NNc1ncnc2c(Nc3cccc(OCc4ccncc4)c3)ncnc12 | 0.94 µM | 1.24 µM | > 107 | > 100 µM | > 32 | 3.13 µM |
| OCCCOc1ccc(Nc2ncnc3c(N/N=C/c4cc(O)c(O)c(O)c4)ncnc23)cc1 | 6.95 µM | 20.5 µM | > 14 | > 100 µM | – | – |
| NNc1ncnc2c(Nc3ccc(OCCCO)cc3)ncnc12 | 3.03 µM | 35.8 µM | > 33 | > 100 µM | – | – |
| COc1cc(/C=N/Nc2ncnc3c(Nc4ccc(OCCCO)cc4)ncnc23)cc(OC)c1OC | 3.32 µM | 37.7 µM | > 30 | > 100 µM | – | – |
| COc1ccc(/C=N/Nc2ncnc3c(Nc4ccc(OCCCO)cc4)ncnc23)cc1OC | 8.59 µM | 25.5 µM | 6 | 50 µM | – | – |
| OCCCOc1ccc(Nc2ncnc3c(N/N=C/c4ccc(O)c(O)c4)ncnc23)cc1 | 1.9 µM | 2.07 µM | 5 | 25 µM | – | – |
| CCCCCCCCCCCCCCCCOP(=O)([O-])OCC[N+](C)(C)C [MILTEFOSINE] | – | – | – | 30.9 µM | 1.3 | 2.21 µM |
| N=C(N)c1ccc(OCCCCCOc2ccc(C(=N)N)cc2)cc1 [PENTAMIDINE] | 0.00405 µM | – | 12800 | 51.8 µM | – | – |

Further lines, with some results ahead:

| IC50 [3] | IC90 [3] | Structure (SMILES) | selectivity ratio [1] | CC50 at 48 h [2] | selectivity ratio at 72 h [4] | IC50 [5] |
| --- | --- | --- | --- | --- | --- | --- |
| 2.29 µM | 5.67 µM | OCCCOc1cccc(Nc2ncnc3c(N/N=C/c4ccc(O)c(O)c4)ncnc23)c1 | 4 | 25 µM | – | – |
| 6.18 µM | 21.2 µM | OCCCOc1cccc(Nc2ncnc3c(N/N=C/c4ccc(O)cc4)ncnc23)c1 | 8 | 50 µM | – | – |
| 3.76 µM | 9.22 µM | COc1cc(/C=N/Nc2ncnc3c(Nc4ccc(OCCCO)cc4)ncnc23)ccc1O | 14 | 50 µM | – | – |
| 2.72 µM | 8.17 µM | COc1ccc(/C=N/Nc2ncnc3c(Nc4cccc(OCCCO)c4)ncnc23)cc1OC | > 37 | > 100 µM | – | – |
| 3.26 µM | 14.5 µM | OCCCOc1cccc(Nc2ncnc3c(N/N=C/c4cc(O)c(O)c(O)c4)ncnc23)c1 | 15 | 50 µM | – | – |
| 2.6 µM | 8.73 µM | COc1ccc(/C=N/Nc2ncnc3c(Nc4ccc(OCCCO)cc4)ncnc23)cc1O | 19 | 50 µM | – | – |
| 6.57 µM | 18.7 µM | COc1ccc(/C=N/Nc2ncnc3c(Nc4cccc(OCCCO)c4)ncnc23)cc1O | 8 | 50 µM | – | – |
| 13.4 µM | 44.9 µM | COc1cc(/C=N/Nc2ncnc3c(Nc4cccc(OCCCO)c4)ncnc23)ccc1O | 1 | 25 µM | – | – |
| 6.06 µM | 18.1 µM | COc1cc(/C=N/Nc2ncnc3c(Nc4cccc(OCCCO)c4)ncnc23)cc(OC)c1O | 4 | 50 µM | – | – |
